The target in data set [1] is T1, Inhibitor of nuclear factor kappa-B kinase subunit alpha (Homo sapiens, UniProt O15111).
T1 sequence (O15111 whole entry): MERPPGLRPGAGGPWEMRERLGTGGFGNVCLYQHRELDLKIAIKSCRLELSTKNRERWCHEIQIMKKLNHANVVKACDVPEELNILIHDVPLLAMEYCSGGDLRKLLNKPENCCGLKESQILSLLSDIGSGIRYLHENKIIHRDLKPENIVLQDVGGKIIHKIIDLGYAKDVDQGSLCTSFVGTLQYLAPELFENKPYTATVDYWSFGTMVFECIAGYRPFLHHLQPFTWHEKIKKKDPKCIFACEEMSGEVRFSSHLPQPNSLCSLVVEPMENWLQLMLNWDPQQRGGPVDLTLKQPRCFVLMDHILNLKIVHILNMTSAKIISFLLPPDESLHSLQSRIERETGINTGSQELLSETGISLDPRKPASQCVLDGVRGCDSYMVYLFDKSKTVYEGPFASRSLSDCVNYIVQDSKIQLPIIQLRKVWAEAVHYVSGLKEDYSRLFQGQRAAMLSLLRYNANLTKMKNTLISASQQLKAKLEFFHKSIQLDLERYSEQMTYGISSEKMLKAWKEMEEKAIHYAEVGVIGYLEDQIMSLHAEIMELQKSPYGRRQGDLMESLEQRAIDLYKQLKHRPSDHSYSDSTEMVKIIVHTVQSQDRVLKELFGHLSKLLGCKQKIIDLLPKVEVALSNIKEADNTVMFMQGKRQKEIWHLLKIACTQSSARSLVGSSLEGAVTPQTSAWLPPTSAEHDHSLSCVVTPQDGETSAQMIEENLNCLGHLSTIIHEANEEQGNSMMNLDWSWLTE
In words: Inhibition of recombinant IKKalpha after 15 mins.

Data set [2] is described as follows: Apparent permeability of the compound at pH 7.4 by PAMPA method. The data set is classed as ADME. A general note: In PAMPA a lipid-coated filter parts donor from acceptor wells.
Data set [3] has as its target Cyclin-dependent kinase 2 (Homo sapiens, UniProt P24941). Nature of the data set: Inhibition of recombinant CDK2 after 15 mins.
Data set [4] concerns THP-1. In words: Antiinflammatory activity in human THP1 cells assessed as inhibition of LPS-induced TNFalpha production after 4 hrs by ELISA. It is filed as functional, cell-based. The following applies: THP-1, 4 h. The method, boiled down:
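THP-1 cells primed 3–4 days with 100 nM calcitriol in RPMI-1640 containing 10% FBS, then cultured overnight without calcitriol. Resuspended in RPMI-1640 with 25 mM HEPES at 1.5×10^5 cells/mL. Compound and E. coli O111:B4 LPS added together, 4 h at 37 °C in 5% CO2. TNFα measured in the centrifuged supernatant by ELISA.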
(In an ELISA, binding on a coated surface is turned into a signal by an enzyme label.)

Data set [5] has as its target T2, Inhibitor of nuclear factor kappa-B kinase subunit beta (Homo sapiens, UniProt O14920).
T2 sequence (O14920 whole entry): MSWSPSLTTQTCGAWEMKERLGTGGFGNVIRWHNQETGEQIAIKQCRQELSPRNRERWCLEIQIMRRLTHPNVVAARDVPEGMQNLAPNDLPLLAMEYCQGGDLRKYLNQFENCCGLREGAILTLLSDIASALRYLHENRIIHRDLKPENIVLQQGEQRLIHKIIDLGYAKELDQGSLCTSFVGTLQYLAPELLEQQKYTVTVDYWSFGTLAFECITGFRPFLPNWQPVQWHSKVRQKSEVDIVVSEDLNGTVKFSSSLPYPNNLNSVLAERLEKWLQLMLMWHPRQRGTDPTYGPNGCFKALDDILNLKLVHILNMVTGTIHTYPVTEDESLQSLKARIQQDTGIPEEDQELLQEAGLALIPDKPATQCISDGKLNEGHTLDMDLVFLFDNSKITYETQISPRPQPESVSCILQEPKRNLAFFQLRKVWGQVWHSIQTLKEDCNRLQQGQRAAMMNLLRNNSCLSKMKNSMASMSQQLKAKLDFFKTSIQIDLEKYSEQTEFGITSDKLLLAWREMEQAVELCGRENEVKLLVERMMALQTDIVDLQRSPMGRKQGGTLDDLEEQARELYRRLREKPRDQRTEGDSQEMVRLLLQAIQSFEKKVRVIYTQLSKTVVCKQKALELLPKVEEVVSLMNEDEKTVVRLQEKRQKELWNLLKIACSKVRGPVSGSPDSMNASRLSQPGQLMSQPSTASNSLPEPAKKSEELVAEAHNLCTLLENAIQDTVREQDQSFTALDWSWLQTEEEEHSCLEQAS
In words: Inhibition of purified His-tagged IKK-beta after 15 mins.

Data set [6] deals with Glycogen synthase kinase-3 beta (Homo sapiens, UniProt P49841). Nature of the data set: Inhibition of recombinant GSK3-beta after 15 mins. In outline:
(§1)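 Each recombinant kinase was assayed with ATP at its own Km.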

Data set [7] concerns the target Mitogen-activated protein kinase 10 (Homo sapiens, UniProt P53779). Nature of the data set: Inhibition of recombinant JNK3 after 15 mins. The method, boiled down: as §1
For data set [8], the target named is Mitogen-activated protein kinase 14 (Homo sapiens, UniProt Q16539). In words: Inhibition of recombinant p38alpha after 15 mins. In outline:
as §1

Chain of Mitogen-activated protein kinase 10 (P53779 whole entry): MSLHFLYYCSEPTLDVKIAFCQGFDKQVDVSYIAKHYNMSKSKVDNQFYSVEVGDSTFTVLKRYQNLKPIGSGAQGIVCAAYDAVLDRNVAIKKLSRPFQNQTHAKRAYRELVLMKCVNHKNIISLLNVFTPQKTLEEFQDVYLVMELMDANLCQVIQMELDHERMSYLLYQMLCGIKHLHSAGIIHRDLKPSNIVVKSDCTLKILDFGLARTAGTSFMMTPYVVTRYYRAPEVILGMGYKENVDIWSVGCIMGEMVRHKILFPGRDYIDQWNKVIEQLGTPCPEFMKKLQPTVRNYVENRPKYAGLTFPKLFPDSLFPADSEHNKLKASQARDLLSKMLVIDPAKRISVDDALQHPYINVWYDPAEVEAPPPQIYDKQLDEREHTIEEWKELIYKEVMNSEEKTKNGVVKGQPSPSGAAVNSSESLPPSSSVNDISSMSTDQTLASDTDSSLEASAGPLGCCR
Chain of Glycogen synthase kinase-3 beta (P49841 whole entry): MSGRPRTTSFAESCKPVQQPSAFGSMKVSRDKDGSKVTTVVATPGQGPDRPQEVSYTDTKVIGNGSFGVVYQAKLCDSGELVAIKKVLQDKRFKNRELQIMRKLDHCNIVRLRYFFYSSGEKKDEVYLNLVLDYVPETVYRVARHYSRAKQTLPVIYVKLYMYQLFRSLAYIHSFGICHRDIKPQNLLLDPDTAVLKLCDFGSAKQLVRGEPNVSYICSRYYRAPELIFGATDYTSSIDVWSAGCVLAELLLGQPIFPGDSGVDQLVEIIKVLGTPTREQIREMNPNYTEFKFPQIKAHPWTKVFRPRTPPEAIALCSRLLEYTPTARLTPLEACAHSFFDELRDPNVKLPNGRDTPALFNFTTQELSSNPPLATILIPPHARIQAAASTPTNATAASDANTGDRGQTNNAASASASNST
Chain of Mitogen-activated protein kinase 14 (Q16539 whole entry): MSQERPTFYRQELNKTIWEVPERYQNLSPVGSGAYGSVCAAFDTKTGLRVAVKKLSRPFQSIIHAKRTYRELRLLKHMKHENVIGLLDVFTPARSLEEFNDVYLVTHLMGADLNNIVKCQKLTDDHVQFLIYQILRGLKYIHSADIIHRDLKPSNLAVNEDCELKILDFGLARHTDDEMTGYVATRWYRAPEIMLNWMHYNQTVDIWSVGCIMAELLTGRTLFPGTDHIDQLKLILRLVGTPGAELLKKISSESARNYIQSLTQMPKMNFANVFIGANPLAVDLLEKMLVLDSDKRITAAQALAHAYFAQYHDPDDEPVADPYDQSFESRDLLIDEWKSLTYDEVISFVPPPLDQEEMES

The term IC50 denotes the concentration at which inhibition is half-maximal. One may read the Papp as a coefficient for how fast a substance crosses the barrier. `CN(C)CCNC(=O)c1ccc(-c2cnc3ccc(NCC4CC4)nn23)cc1`: the IC50 is > 100 µM in data set [1]; > 100 µM in data set [3]; 690 nM in data set [4]; 200 nM in data set [5]; > 100 µM in data set [6]; > 100 µM in data set [7]. Besides, in data set [8], the IC50 was > 100 µM. Further, the Papp in data set [2] is > 50 ×10⁻⁶ cm/s.

The values are drawn from ChEMBL document CHEMBL1221302, “Discovery of imidazo[1,2-b]pyridazine derivatives as IKKbeta inhibitors. Part 1: Hit-to-lead study and structure-activity relationship” (Bioorg Med Chem Lett, 2010).
